Source: ChEMBL document CHEMBL1141616, “Structure-activity relationships in the inhibition of monoamine oxidase B by 1-methyl-3-phenylpyrroles” (Bioorg Med Chem, 2008)
Calls of active or inactive are those of the source. No cut-off for these calls is given here.

Assays:
[1] = Inhibition of baboon liver mitochondrial MAOB; design: species or system Papio hamadryas
Bos taurus = species: Bos taurus; assay: Inhibition of beef liver mitochondrial MAOB at 200 uM
Papio hamadryas = species: Papio hamadryas; assay: Inhibition of baboon liver mitochondrial MAOB at 5.20 uM
Method in brief: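 Time-dependence test: baboon liver mitochondria (0.3 mg protein/mL) were preincubated with inhibitor at 5.20 µM in 100 mM sodium phosphate, pH 7.4, for 0, 15, 30 and 60 min at 37 °C. This was then diluted to 0.15 mg protein/mL with 90 µM MMTP, giving a final inhibitor concentration of 2.60 µM. Incubated 15 min at 37 °C, stopped with perchloric acid, and MMDP⁺ was measured.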

## Cn1ccc(-c2ccc(F)cc2)c1
[1]
  Ki: 31 µM
Bos taurus
  Activity: inactive

## Cn1ccc(-c2cccc(Br)c2)c1
[1]
  Ki: 14.3 µM
Bos taurus
  Activity: inactive

## COc1cccc(-c2ccn(C)c2)c1
[1]
  Ki: 41.7 µM
Bos taurus
  Activity: inactive

## Cc1ccc(-c2ccn(C)c2)cc1
[1]
  Ki: 22.5 µM
Bos taurus
  Activity: inactive

## Cn1ccc(-c2cccc(C(F)(F)F)c2)c1
[1]
  Ki: 6.55 µM
Bos taurus
  Activity: inactive

## Cn1ccc(-c2ccc(Br)cc2)c1
[1]
  Ki: 6.65 µM
Bos taurus
  Activity: inactive

## Cn1ccc(-c2ccc(C(F)(F)F)cc2)c1
[1]
  Ki: 1.3 µM
Papio hamadryas
  Activity: Active
Bos taurus
  Activity: inactive

## Cn1ccc(-c2cccc(Cl)c2)c1
[1]
  Ki: 20.9 µM
Bos taurus
  Activity: inactive

## Cn1ccc(-c2ccc(Cl)cc2)c1
[1]
  Ki: 18.4 µM
Bos taurus
  Activity: inactive

## COc1ccc(-c2ccn(C)c2)cc1
[1]
  Ki: 36.5 µM
Bos taurus
  Activity: inactive

## Cn1ccc(-c2ccccc2)c1
[1]
  Ki: 118 µM
Bos taurus
  Activity: inactive

## Cc1cccc(-c2ccn(C)c2)c1
[1]
  Ki: 56 µM
Bos taurus
  Activity: inactive

## Cn1ccc(-c2cccc(F)c2)c1
[1]
  Ki: 38.9 µM
Bos taurus
  Activity: inactive
